Screening data from PubChem BioAssay.
This is a sample that favours compounds with a hit; in the whole collection about 3.1% have one here.
KCNQ1 block: inhibitors of human KCNQ1 channel, primary screen, cell-based, thallium flux, high-throughput | Potassium voltage-gated channel subfamily KQT member 1 (Homo sapiens), P51787 | CHO-K1 KCNQ1, FluxOR thallium flux fluorescence; stronger effect = higher value | B-score at 10 µM | 310,000 compounds, 1.3% hits;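 active = compounds whose thallium flux B-score, printed positive for inhibition, exceeds three library SD while starting fluorescence stays within three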;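 note: channel opened by potassium depolarization with thallium stimulus after 20 min compound exposure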
KCNK9 block: KCNK9 potassium channel inhibitors, primary screen, HEK293 cells, thallium flux; AID 488922, 2010; 310,000 compounds, 1.2% hits; B-score at 10 µM; Potassium channel subfamily K member 9 (Homo sapiens), Q9NPC2; FluxOR thallium flux fluorescence; stronger effect = lower value;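 active = ratio B-score over 3 SD below the library mean, with starting fluorescence within 5 SD of its mean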;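 note: negative B-score means less thallium flux so channel inhibition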
hERG protect: hERG rescue from dofetilide block, primary screen, cell-based, CHO-hERG, FluxOR thallium flux, dofetilide IC70. activation (rescue from dofetilide block), less the hit threshold, % at 10 µM. Voltage-gated inwardly rectifying potassium channel KCNH2 (Homo sapiens), Q12809. dofetilide IC70 present. 310,000 compounds, 0.51% hits;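 active = activation above the mean of controls blocked by dofetilide plus 5 SD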;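 note: thallium influx through hERG after potassium depolarization seen as dye fluorescence rise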
Target sequence (Q12809 whole entry, looked up): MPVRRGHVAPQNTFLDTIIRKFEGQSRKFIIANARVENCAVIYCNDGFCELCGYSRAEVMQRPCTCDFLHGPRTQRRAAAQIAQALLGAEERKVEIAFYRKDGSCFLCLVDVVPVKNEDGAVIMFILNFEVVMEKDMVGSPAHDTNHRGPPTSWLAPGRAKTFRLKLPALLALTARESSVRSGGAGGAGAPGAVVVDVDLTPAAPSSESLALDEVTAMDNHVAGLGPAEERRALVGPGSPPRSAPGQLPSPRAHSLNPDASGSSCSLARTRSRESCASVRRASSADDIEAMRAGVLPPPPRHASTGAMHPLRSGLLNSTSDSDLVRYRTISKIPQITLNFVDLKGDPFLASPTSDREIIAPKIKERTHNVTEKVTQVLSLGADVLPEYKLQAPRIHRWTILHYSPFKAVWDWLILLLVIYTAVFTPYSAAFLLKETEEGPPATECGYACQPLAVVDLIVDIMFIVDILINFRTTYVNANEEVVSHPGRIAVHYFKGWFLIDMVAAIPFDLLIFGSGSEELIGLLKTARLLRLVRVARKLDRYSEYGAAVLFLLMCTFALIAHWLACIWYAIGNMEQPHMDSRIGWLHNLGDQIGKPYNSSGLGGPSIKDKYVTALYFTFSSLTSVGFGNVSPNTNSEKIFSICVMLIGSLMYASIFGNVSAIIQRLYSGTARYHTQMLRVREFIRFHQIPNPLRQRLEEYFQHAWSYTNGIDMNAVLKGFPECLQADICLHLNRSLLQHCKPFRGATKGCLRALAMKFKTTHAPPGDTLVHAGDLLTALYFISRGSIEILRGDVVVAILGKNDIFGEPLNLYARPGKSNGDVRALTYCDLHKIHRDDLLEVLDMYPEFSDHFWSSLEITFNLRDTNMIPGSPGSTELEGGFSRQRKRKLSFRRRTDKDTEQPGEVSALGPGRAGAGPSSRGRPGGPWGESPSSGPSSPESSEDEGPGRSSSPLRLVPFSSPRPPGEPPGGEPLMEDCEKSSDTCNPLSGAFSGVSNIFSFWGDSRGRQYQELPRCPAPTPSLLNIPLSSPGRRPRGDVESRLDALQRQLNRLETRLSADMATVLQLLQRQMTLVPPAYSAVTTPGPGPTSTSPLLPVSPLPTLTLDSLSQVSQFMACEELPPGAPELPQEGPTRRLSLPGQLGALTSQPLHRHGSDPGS
KCNK3 block: human KCNK3 channel inhibitors, primary screen, CHO cells, FluxOR thallium flux, B-score; Potassium channel subfamily K member 3 (Homo sapiens), O14649; FluxOR fluorescence; stronger effect = lower value; B-score at 10 µM; 340,000 compounds, 0.84% hits; AID 602410, 2012;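 active = B-score under library mean minus 4 SD, starting fluorescence ratio at most library mean plus 5 SD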;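 note: more negative B-score means stronger inhibition of thallium flux through KCNK3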
KCNQ1 act: potentiators or activators of KCNQ1 channel, primary screen, cell-based, thallium flux, high-throughput. Potassium voltage-gated channel subfamily KQT member 1 (Homo sapiens), P51787. B-score at 10 µM. 310,000 compounds, 0.35% hits. CHO-K1 KCNQ1, thallium flux FluxOR fluorescence; stronger effect = higher value. AID 2648, 2010;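 active = fluorescence ratio B-score, a plate-corrected score, at least three library SD, with initial intensity B-score within 5 SD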
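System: Stable KCNQ1 CHO-K1 line | Incubation: 90 min dye loading and 20 min compound exposure, both at room temperature | Measure: Ratio B score | Medium: Assay buffer for compound exposure, DMSO matched across wells | Compound dosing: Single-concentration screen | Probe or stimulus: K+/Tl+ depolarizing stimulus | Measured by: Kinetic FluxOR fluorescence, 10 s baseline plus 110 s post-stimulus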
KCNK9 inh conf: KCNK9 potassium channel inhibitors, confirmation, HEK293 cells, thallium flux, duplicate. 4,900 compounds, 43% hits. FluxOR thallium flux fluorescence. inhibition, % at 10 µM. shares compounds with KCNK9 block;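 active = thallium signal inhibited by more than 5 SD of the compound-free buffer control wells, on both duplicate plates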;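 note: 0% = assay buffer control wells without compound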
Kir21 sel: mouse Kir2.1 channel inhibition, confirmation, selectivity assay for KCNK9 modulator project, cell-based, HEK293, thallium flux | shares compounds with KCNK9 block | Kir2.1 cells, FluxOR thallium flux fluorescence | inhibition, % at 10 µM | 4,900 compounds, 4% hits | AID 492993, 2010;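 active = thallium signal drop more than 5 SD beyond the mean of the no-compound control wells, seen in both duplicate plates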;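 note: signal is fluorescence rise after thallium addition divided by baseline fluorescence; plate controls were assay buffer only for no effect and full block by chlorpromazine control for full effect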
KCNK9 uninduced: thallium flux in non-induced HEK293 cells, confirmation, counter-screen for KCNK9 inhibitor project, cell-based, second counter screen, non-induced KCNK9-HEK293; shares compounds with KCNK9 block; FluxOR thallium flux; inhibition, % at 10 µM; 4,900 compounds, 40% hits; AID 492997, 2010;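 active = thallium signal drop beyond 5 SD of the untreated control mean, on both duplicate plates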;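 note: plate controls were buffer only IC0 wells for no effect and SID17386958 at its maximal inhibitory level for full effect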
* = called active by the depositor; i = inactive; · = no result shown.

SMILES	KCNQ1 block	KCNK9 block	hERG protect	KCNK3 block	KCNQ1 act	KCNK9 inh conf	Kir21 sel	KCNK9 uninduced
Cc1ccc(C)c(N2CCN(C(=O)CN3C(=S)NC(C)(C)CC3C)CC2)c1 (centres undefined)	i	i	-7	i	i	·	·	·
CCOC(=O)/C=C1\SC(C)C(=O)N1CC(=O)N(CCC#N)c1ccccc1 (centres undefined)	·	·	·	i	·	·	·	·
CCc1ccc(C(=O)NC(=S)NCc2cccnc2)cc1	i	i	-11	i	i	·	·	·
CCn1cc(C2=NC(CCSC)CO2)c2ccccc21 (centres undefined)	i	i	-22	i	i	i	i	i
CC[n+]1c(/C=C/N(C)c2ccccc2)n(-c2ccccc2)c2ccc(-c3nc4ccccc4s3)cc21	15*	-16*	-31	-9.7*	i	90%*	78%*	76%*
Cc1ccc(C2(c3noc(CN4CCC(c5ccncc5)CC4)n3)CCCC2)cc1	i	i	-22	i	i	i	i	i
CCCOc1ccc(C(=O)C(CN2CCOCC2)c2ccccc2)cc1 (centres undefined)	i	i	-8	i	i	i	i	i
Cc1cccc(NC(=O)c2ccccc2NC(=O)c2ccco2)c1	i	i	-6	i	i	·	·	·
O=C(COC(=O)c1ccccc1)NC12CC3CC(CC(C3)C1)C2	·	·	·	i	·	·	·	·
CC(Nc1ccc(F)cc1)=[N+](C)CCNS(=O)(=O)c1ccc(Cl)cc1	i	i	-5	i	i	·	·	·
CN1CCN(c2nc(-c3cccs3)nc3ccccc23)CC1	i	i	-12	i	i	·	·	·
Cc1ccc(Cn2c(C3CCCN3c3nc(C)cs3)nc3cc(C(F)(F)F)ccc32)cc1 (centres undefined)	i	-15*	-15	i	i	74%*	i	56%*
Cc1ccc(SCC2(O)CCN(S(=O)(=O)c3ccc(Cl)cc3)CC2)cc1	i	i	-10	i	80*	i	i	i
O=C1NCC(Nc2ccc(Br)cc2)C(=O)N1 (centres undefined)	·	·	·	i	·	·	·	·
COc1cccc(N(CC(=O)NC2CC3CCC2C3)S(=O)(=O)c2ccccc2)c1 (centres undefined)	i	i	-8	i	i	·	·	·
CCCn1c2c(c(=N)c3c1CCC3)CCC2	i	i	-6	i	i	·	·	·
O=C(N/N=C/c1cc(Br)ccc1O)c1ccncc1	i	i	-20	i	i	·	·	·
O=C(C1CCCN1S(=O)(=O)c1ccc(Cl)cc1)N1CCN(c2ccccc2)CC1 (centres undefined)	·	·	·	i	·	·	·	·
COc1ccccc1OCCOCCOc1ccccc1Cl	i	i	-2	i	i	i	i	i
CN(C)S(=O)(=O)c1ccc(N2CCCC2)c(C(=O)NC2CCCCC2)c1	i	i	-13	i	i	i	i	i
CCOC(=O)C1(CCCc2ccccc2)CCN(C(=O)Cc2nonc2C)CC1	i	i	-3	i	i	i	i	i
CCOC(=O)CNC(=O)C12CC3CC(C1)CC(c1ccc(C)cc1)(C3)C2	i	i	-20	i	i	i	i	i
C[C@@]12C(=O)Nc3cc(F)ccc3C(=O)N1[C@H]1c3ccccc3OC[C@@H]1[C@@H]2c1ccccc1	·	·	·	i	·	·	·	·
